Laboratory results: ChEMBL document CHEMBL1149279, “2,4,6-trisubstituted pyrimidines as a new class of selective adenosine A1 receptor antagonists” (J Med Chem, 2004)

Legend:
Adenosine receptor A1 = target: T1, Adenosine receptor A1 (Homo sapiens, UniProt P30542); assay: Displacement of [3H]DPCPX from human adenosine A1 receptor expressed in CHO cells; format: cell-based
T1 sequence (P30542 whole entry): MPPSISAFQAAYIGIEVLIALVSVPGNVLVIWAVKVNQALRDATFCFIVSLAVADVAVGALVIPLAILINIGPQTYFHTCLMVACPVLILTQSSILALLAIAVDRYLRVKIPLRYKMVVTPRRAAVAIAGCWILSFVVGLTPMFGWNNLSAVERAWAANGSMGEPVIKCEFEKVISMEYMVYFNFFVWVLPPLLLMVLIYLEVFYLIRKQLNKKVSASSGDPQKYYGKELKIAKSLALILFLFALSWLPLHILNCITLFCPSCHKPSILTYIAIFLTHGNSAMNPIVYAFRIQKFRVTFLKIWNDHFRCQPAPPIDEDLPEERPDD

Adenosine receptor A2a [1] = target: T2, Adenosine receptor A2a (Homo sapiens, UniProt P29274); assay: Displacement of [3H]ZM241385 from human adenosine A2A receptor expressed in HEK293 cells at 1 uM; format: cell-based
[2] = target: T3, Adenosine receptor A3 (Homo sapiens) (UniProt P0DMS8); assay: Displacement of [125I]AB-MECA from human adenosine A3 receptor expressed in HEK293 cells at 1 uM; format: cell-based
T3 sequence (whole entry): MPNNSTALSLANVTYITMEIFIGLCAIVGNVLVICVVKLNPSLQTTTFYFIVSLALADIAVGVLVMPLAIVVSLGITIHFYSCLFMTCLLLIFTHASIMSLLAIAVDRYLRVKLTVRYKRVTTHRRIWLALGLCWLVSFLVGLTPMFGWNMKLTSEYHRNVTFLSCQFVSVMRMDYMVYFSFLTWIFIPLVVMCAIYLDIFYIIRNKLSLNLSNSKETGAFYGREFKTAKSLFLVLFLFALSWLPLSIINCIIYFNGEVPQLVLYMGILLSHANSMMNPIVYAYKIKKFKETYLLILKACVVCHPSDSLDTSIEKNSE

[3] = target: Adenosine receptors; A1 & A3 (Homo sapiens) (UniProt P30542+P0DMS8); assay: Selectivity for human adenosine A1 receptor over human adenosine A3 receptor; format: protein assay
Adenosine receptor A3 = target: T4, Adenosine receptor A3 (Homo sapiens, UniProt P0DMS8); assay: Displacement of [125I]AB-MECA from human adenosine A3 receptor expressed in HEK293 cells; format: cell-based
T4 sequence (P0DMS8 whole entry): T3 sequence (whole entry)

[4] = target: T5, Adenosine receptor A2b (Homo sapiens) (UniProt P29275); assay: Displacement of [3H]MRS1754 from human adenosine A2B receptor expressed in CHO cells at 1 uM; format: cell-based
T5 sequence (whole entry): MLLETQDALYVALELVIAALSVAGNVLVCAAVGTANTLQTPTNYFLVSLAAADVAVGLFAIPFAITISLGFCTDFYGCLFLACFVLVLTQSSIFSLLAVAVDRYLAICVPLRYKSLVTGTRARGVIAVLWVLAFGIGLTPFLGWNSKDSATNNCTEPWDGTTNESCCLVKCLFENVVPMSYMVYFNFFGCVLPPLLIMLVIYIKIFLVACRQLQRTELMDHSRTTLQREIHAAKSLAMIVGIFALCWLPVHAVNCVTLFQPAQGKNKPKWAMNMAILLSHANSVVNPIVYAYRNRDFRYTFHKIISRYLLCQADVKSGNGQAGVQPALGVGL
In short: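 CHO cells stably transfected with human A2B supply the membranes (20 μg protein). [3H]MRS1754 at 1.2 nM final, 1 h at 25 °C in 50 mM Tris/HCl, 10 mM MgCl2, 1 mM EDTA, 0.01 w/v % CHAPS. Nonspecific binding with 1 mM NECA. Filtration and scintillation counting; % displacement at 1 μM, n = 2.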

[5] = target: T6, Adenosine receptor A1 (Homo sapiens) (UniProt P30542); assay: Antagonist activity at human adenosine A1 receptor expressed in CHO cells assessed as effect on forskolin-stimulated cAMP production at 1 uM; format: functional, cell-based; design: scale not given: the % may be the effect or the level left; conditions: filed as antagonist
T6 sequence (whole entry): T1 sequence (P30542 whole entry)
In short: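 Human A1-expressing CHO cells, 2 × 10^5/well, grown overnight; in HEPES/DMEM (pH 7.4) with adenosine deaminase 0.8 IU/mL, rolipram 50 μM and cilostamide 50 μM, 30 min at 37 °C. Then CPA 1 μM, test compound 1 μM, 10 min; forskolin 10 μM added for 15 min. Stopped with ice-cold 0.1 M HCl. cAMP measured by [3H]cAMP/PKA competition; normalized to CPA (0%) and forskolin (100%). Three independent experiments in duplicate.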

[6] = target: T6, Adenosine receptor A1 (Homo sapiens); assay: Antagonist activity at human adenosine A1 receptor expressed in CHO cells assessed as reversal of CPA-induced effect on forskolin-stimulated cAMP production at 10 uM; format: functional, cell-based; conditions: filed as antagonist
Adenosine receptor A2a [7] = target: T2, Adenosine receptor A2a; assay: Displacement of [3H]ZM-241385 from human adenosine A2A receptor expressed in HEK293 cells; format: cell-based
[8] = target: T6, Adenosine receptor A1 (Homo sapiens); assay: Displacement of [3H]DPCPX from human adenosine A1 receptor expressed in CHO cells at 1 uM; format: cell-based

T2 sequence (P29274 whole entry): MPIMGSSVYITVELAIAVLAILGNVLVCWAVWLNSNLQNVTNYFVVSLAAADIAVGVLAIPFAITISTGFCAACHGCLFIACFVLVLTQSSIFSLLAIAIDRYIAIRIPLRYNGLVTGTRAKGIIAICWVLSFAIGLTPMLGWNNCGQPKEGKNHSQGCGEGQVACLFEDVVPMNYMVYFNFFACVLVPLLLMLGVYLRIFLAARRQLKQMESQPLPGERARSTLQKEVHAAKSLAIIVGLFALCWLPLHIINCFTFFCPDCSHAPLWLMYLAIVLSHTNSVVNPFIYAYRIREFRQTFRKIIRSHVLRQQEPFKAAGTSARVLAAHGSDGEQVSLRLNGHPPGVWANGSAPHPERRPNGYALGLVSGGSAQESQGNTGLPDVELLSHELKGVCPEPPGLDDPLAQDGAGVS

Structure (SMILES) | Ki (Adenosine receptor A1) | Activity (Adenosine receptor A2a [1]) | Activity [2] | Ki (Adenosine receptor A3) | Ki (Adenosine receptor A2a [7]) | also measured
O=C(Nc1nc(-c2ccccc2)cc(-c2ccccc2)n1)c1ccccc1 | 309 nM (antagonist) | 5% | 38% | – | – | –
O=C(Nc1cc(-c2ccccc2)nc(-c2ccccc2)n1)c1ccccc1 | – | 17% | – | 1300 nM (antagonist) | – | Selectivity ratio [3]: 2
O=C(Nc1nc(-c2ccccc2)cc(-c2ccccc2)n1)C1CCC1 | 107 nM (antagonist) | 33% | 18% | – | – | –
CCC(C)C(=O)Nc1cc(-c2ccccc2)nc(-c2ccccc2)n1 (centres undefined) | – | – | – | 147 nM (antagonist) | 899 nM (antagonist) | Activity [4]: 44%; Activity [5]: 60%; Activity [6]: Antagonist
O=C(Nc1cc(-c2ccccc2)nc(-c2ccccc2)n1)C1CC1 | 7.58 nM (antagonist) | – | – | 25 nM (antagonist) | 189 nM (antagonist) | –
CCCCCC(=O)Nc1cc(-c2ccccc2)nc(-c2ccccc2)n1 | 109 nM (antagonist) | 48% | – | 392 nM (antagonist) | – | –
CC(C)C(=O)Nc1cc(-c2ccccc2)nc(-c2ccccc2)n1 | – | – | – | 267 nM (antagonist) | 376 nM (antagonist) | Selectivity ratio [3]: 24
CC(C)(C)CC(=O)Nc1cc(-c2ccccc2)nc(-c2ccccc2)n1 | – | 32% | 39% | – | – | Activity [4]: 4%
CCC(=O)Nc1cc(-c2ccccc2)nc(-c2ccccc2)n1 | – | – | – | 22.4 nM (antagonist) | 81.9 nM (antagonist) | Selectivity ratio [3]: 2
CCCC(=O)Nc1nc(-c2ccccc2)cc(-c2ccccc2)n1 | 3.7 nM (antagonist) | 7% | 38% | – | – | Activity ([4]; filed as antagonist): 54%
CC(C)(C)C(=O)Nc1cc(-c2ccccc2)nc(-c2ccccc2)n1 | – | 18% | 49% | – | – | –
O=C(Nc1nc(-c2ccccc2)cc(-c2ccccc2)n1)c1cccc(Cl)c1 | 368 nM (antagonist) | 22% | 41% | – | – | –
CC(=O)Nc1nc(-c2ccccc2)cc(-c2ccccc2)n1 | – | 31% | – | 237 nM (antagonist) | – | –
O=C(Nc1nc(-c2ccccc2)cc(-c2ccccc2)n1)c1ccc(Cl)c(Cl)c1 | – | 0% | 30% | – | – | Activity [8]: 0%
O=C(Nc1nc(-c2ccccc2)cc(-c2ccccc2)n1)C1CC1 | 24.9 nM (antagonist) | – | – | 676 nM (antagonist) | 228 nM (antagonist) | –
CC(C)C(=O)Nc1nc(-c2ccccc2)cc(-c2ccccc2)n1 | 8.87 nM (antagonist) | 44% | 45% | – | – | Activity ([4]; filed as antagonist): 79%
CCC(=O)Nc1nc(-c2ccccc2)cc(-c2ccccc2)n1 | 46.4 nM (antagonist) | – | – | 547 nM (antagonist) | 893 nM (antagonist) | –
Cc1ccc(C(=O)Nc2nc(-c3ccccc3)cc(-c3ccccc3)n2)cc1 | – | 0% | 13% | – | – | Activity [8]: 37%

Structure (SMILES) | Ki (Adenosine receptor A1) | Activity (Adenosine receptor A2a [1]) | Activity [2] | Ki (Adenosine receptor A3) | Ki (Adenosine receptor A2a [7]) | also measured
O=C(Nc1cc(-c2ccccc2)nc(-c2ccccc2)n1)C1CCCCC1 | – | – | 32% | – | 208 nM (antagonist) | –
CCCC(=O)Nc1cc(-c2ccccc2)nc(-c2ccccc2)n1 | – | – | – | 167 nM (antagonist) | 124 nM (antagonist) | –
CCC(CC)C(=O)Nc1nc(-c2ccccc2)cc(-c2ccccc2)n1 | 27.1 nM (antagonist) | 11% | 27% | – | – | –
CCC(CC)C(=O)Nc1cc(-c2ccccc2)nc(-c2ccccc2)n1 | – | – | 57% | – | 381 nM (antagonist) | Activity ([4]; filed as antagonist): 72%
O=C(Nc1nc(-c2ccccc2)cc(-c2ccccc2)n1)C1CCCC1 | 11.4 nM (antagonist) | 11% | 39% | – | – | Activity [4]: 42%
O=C(Nc1cc(-c2ccccc2)nc(-c2ccccc2)n1)C1CCCC1 | – | – | – | 170 nM (antagonist) | 196 nM (antagonist) | Activity ([4]; filed as antagonist): 52%; Activity [5]: 60%; Activity [6]: Antagonist
CC(=O)Nc1cc(-c2ccccc2)nc(-c2ccccc2)n1 | – | – | – | 6.88 nM (antagonist) | 489 nM (antagonist) | –
O=C(Nc1cc(-c2ccccc2)nc(-c2ccccc2)n1)C1CCC1 | – | – | – | 178 nM (antagonist) | 179 nM (antagonist) | Activity ([4]; filed as antagonist): 74%
CC(C)(C)C(=O)Nc1nc(-c2ccccc2)cc(-c2ccccc2)n1 | 224 nM (antagonist) | 0% | 4% | – | – | –
O=C(Nc1cc(-c2ccccc2)nc(-c2ccccc2)n1)c1ccc(Cl)cc1 | – | 0% | 33% | – | – | Activity [8]: 35%
CC(C)CC(=O)Nc1nc(-c2ccccc2)cc(-c2ccccc2)n1 | 25.1 nM (antagonist) | 42% | 23% | – | – | –
CCCCCC(=O)Nc1nc(-c2ccccc2)cc(-c2ccccc2)n1 | – | 0% | 24% | – | – | Activity [8]: 28%
COc1ccc(C(=O)Nc2cc(-c3ccccc3)nc(-c3ccccc3)n2)cc1 | – | 0% | – | 1170 nM (antagonist) | – | Activity [8]: 30%
O=C(Nc1nc(-c2ccccc2)cc(-c2ccccc2)n1)c1ccc(Cl)cc1 | – | 0% | – | 3280 nM (antagonist) | – | Activity [8]: 0%
O=C(Nc1nc(-c2ccccc2)cc(-c2ccccc2)n1)C1CCCCC1 | 119 nM (antagonist) | 31% | 9% | – | – | –
COc1ccc(C(=O)Nc2nc(-c3ccccc3)cc(-c3ccccc3)n2)cc1 | – | 45% | 41% | – | – | Activity [8]: 31%
CC(C)CC(=O)Nc1cc(-c2ccccc2)nc(-c2ccccc2)n1 | – | – | – | 447 nM (antagonist) | 157 nM (antagonist) | –
CCCCC(=O)Nc1nc(-c2ccccc2)cc(-c2ccccc2)n1 | 27.6 nM (antagonist) | 0% | 23% | – | – | –
